Measured values taken from PMC11342948 (International Journal of Nanomedicine, 2024).

Assays:
MPTP-induced PD model [1] = test: Behavioral assays; assay type: in vivo, C57BL/6J mice
Procedure, shortened: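 Male C57BL/6J mice (8 weeks, 22–25 g), 12 per cohort, given MPTP 30 mg/kg/day i.p. in 0.9% saline for 5 days, with daily i.v. test compound (13 mg/kg, free or liposomal), L-Dopa 4.95 mg/kg or saline. On day 16: 10-min video-tracked open field (50 cm box, 30×30 cm centre) and vertical pole descent (1.5 cm × 55 cm, head up; T-turn, T-total). n=8, mean ± SD.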

MPTP-induced PD model [2] = test: Dopamine and its metabolites in the striatum; assay type: in vivo, C57BL/6J mice; conditions: for dopamine levels: L-Dopa 4.95 mg/kg, ECH 13 mg/kg
MPTP-induced PD model [3] = test: Oxidative stress assay in the striatum; assay type: in vivo, C57BL/6J mice; conditions: vs MPTP cohort
Procedure, shortened: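 The MPTP mouse model used male C57BL/6J mice given 30 mg/kg/day i.p. for 5 days, with daily i.v. test compound at 13 mg/kg. After day-16 behaviour and perfusion, striatum was homogenised in 1% triton (1 g/9 mL) and spun at 15294 g, 4°C, 10 min. SOD, GSH-PX and MDA in the supernatant were measured with commercial kits per the manufacturer.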

MPTP-induced PD model [4] = test: Tyrosine hydroxylase immunohistochemical staining; assay type: in vivo, C57BL/6J mice
Procedure, shortened: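 In the same MPTP model (30 mg/kg/day i.p., 5 days; daily i.v. test compound), perfused brains were cut into 5 μm coronal sections. These were incubated with rabbit polyclonal anti-TH (1:400, PBS) overnight at 4°C, then HRP secondary (1:200), with DAB detection. Striatal TH fiber immunoreactivity was quantified by image analysis. TH-positive neurons were counted in every sixth section through the substantia nigra.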

[5] = Evans blue BBB integrity test; assay type: in vivo, mice; conditions: Evans blue 50 mg/kg intravenously, 30 minutes
bEnd.3 monolayer = test: In vitro BBB penetration, transwell model; conditions: 2 μg/mL
[6] = open-field test, day 16, vs MPTP-treated mice
[7] = pole test, day 16, vs MPTP-treated cohort

N[C@@H](Cc1ccc(O)c(O)c1)C(=O)O [L-Dopa, levodopa]
average speed (MPTP-induced PD model [1]; [6]): increased | movement within the central area (MPTP-induced PD model [1]; [6]): significantly improved | percentage of time spent in the center (MPTP-induced PD model [1]; [6]): increased | time spent immobile (MPTP-induced PD model [1]; [6]): decreasing | total distance traveled (MPTP-induced PD model [1]; [6]): increased | T-total (MPTP-induced PD model [1]; [7]): significantly reduced | T-turn (MPTP-induced PD model [1]; [7]): significantly reduced | DOPAC levels, increase compared to the MPTP cohort (MPTP-induced PD model [2]): 1.59 fold | HVA levels, increase compared to the MPTP cohort (MPTP-induced PD model [2]): 1.63 fold | dopamine levels (MPTP-induced PD model [2]; MPTP 30 mg/kg i.p. five days): 1.27 ± 0.09 ng/mg of wet striatum tissue | GSH-PX levels (MPTP-induced PD model [3]): significantly elevated | MDA levels (MPTP-induced PD model [3]): reducing | SOD levels (MPTP-induced PD model [3]): significantly elevated | MPTP-induced reduction in TH immunoreactivity in the striatum (MPTP-induced PD model [4]; striatum): effectively counteracted | TH-positive neuron counts in the substantia nigra (MPTP-induced PD model [4]; substantia nigra): partially restored

CN1CC=C(c2ccccc2)CC1 [MPTP, 1-methyl-4-phenyl-1,2,3,6-tetrahydropyridine]
dopamine levels, reduction compared to the control (MPTP-induced PD model [2]; MPTP 30 mg/kg i.p. five days): 2.65 fold | dopamine levels (MPTP-induced PD model [2]; MPTP 30 mg/kg i.p. five days): 0.95 ± 0.15 ng/mg of wet striatum tissue | BBB integrity (Evans blue levels in brain tissue) [5]: did not compromise BBB integrity

O=C([O-])c1ccccc1-c1c2ccc(=O)cc-2oc2cc([O-])ccc12.[Na+].[Na+] [fluorescein sodium]
apparent permeability coefficient (bEnd.3 monolayer): 6.92 ± 3.92×10^−6 cm/s

Echinacoside [Free ECH]
dopamine levels (MPTP-induced PD model [2]; MPTP 30 mg/kg i.p. five days): 1.27 ± 0.36 ng/mg of wet striatum tissue | neuroprotection (TH immunohistochemistry) (MPTP-induced PD model [4]; compared to the MPTP cohort / other treatments): did not provide significant neuroprotection
